The target in one data set is p38β kinase (Homo sapiens, UniProt Q15759). The experiment in a line: ADP-Glo kinase luminescent assay. The data set is classed as biochemical. The following applies: 1 μM TPPU, relative to vehicle control.
In a further data set the target is T1, p38γ kinase (Homo sapiens, UniProt P53778).
T1 sequence (P53778 1-367): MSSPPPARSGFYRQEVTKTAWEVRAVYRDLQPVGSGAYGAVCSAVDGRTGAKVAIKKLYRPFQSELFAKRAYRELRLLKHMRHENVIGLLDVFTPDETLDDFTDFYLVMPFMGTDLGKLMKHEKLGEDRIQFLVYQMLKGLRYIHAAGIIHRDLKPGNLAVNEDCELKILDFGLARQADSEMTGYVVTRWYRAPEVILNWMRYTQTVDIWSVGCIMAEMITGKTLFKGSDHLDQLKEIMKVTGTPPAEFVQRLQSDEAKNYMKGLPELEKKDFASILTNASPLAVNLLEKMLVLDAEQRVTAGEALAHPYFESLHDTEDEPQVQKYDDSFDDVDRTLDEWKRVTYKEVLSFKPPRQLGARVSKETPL
In words: ADP-Glo kinase luminescent assay. The data set is classed as biochemical. As to conditions: 1 μM TPPU, relative to vehicle control.

The next data set has as its system p38α. The experiment in a line: ADP-Glo kinase luminescent assay. The following applies: 1 μM TPPU. The data set is classed as biochemical, human. Summed up:
(§1)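 Test compound at 1 μM, or 0.2% PEG 400 vehicle. Incubated 1 h at room temperature, then ADP-Glo luminescence read. Staurosporine 1 μM served as reference. Activity expressed relative to vehicle. Duplicates, six independent experiments.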

The test system of the next data set is p38δ. In words: ADP-Glo kinase luminescent assay. As to conditions: 1 μM TPPU. Format: biochemical, human. The method in brief:
as §1

The next data set concerns the target GSK-3β (Homo sapiens, UniProt P49841). In words: ADP-Glo kinase luminescent assay. Format: biochemical. As to conditions: 1 μM TPPU, in comparison with p38β.
The test system of the next data set is AMPKA2. In words: ADP-Glo kinase luminescent assay. The following applies: 1 μM TPPU, in comparison with p38β. The data set is classed as biochemical, human. The method in brief: as §1
Another data set deals with CK1α1. The experiment in a line: ADP-Glo kinase luminescent assay. The data set is classed as biochemical, human. As to conditions: 1 μM TPPU, in comparison with p38β. Summed up: as §1
The next data set has as its system sEH in SH-SY5Y cells. The experiment in a line: Cellular sEH activity in SH-SY5Y cells, [3H]-t-DPPO substrate. Format: cell-based, human. As to conditions: 10, 100 and 1000 nM for 24 h.
Data set [1] relates to SH-SY5Y cells. The experiment in a line: Cell viability / cytotoxicity MTS assay. Format: cell-based, human. The following applies: TPPU alone, 72 h.
Data set [2] has as its system Aβ42 neurotoxicity in SH-SY5Y cells. In words: Anti-Aβ42 neurotoxicity assay. The data set is classed as cell-based, human. As to conditions: 0.1 μM pretreatment 1 h then 10 μM Aβ42 72 h.
Data set [3] concerns SH-SY5Y cells. In words: Neuronal morphology analysis under Aβ42. The data set is classed as cell-based, human. As to conditions: 100 nM pretreatment then 10 μM Aβ42, 72 h.
In data set [4] the test system is Tau pS396 in SH-SY5Y cells. The experiment in a line: Anti-tau hyperphosphorylation ELISA. The data set is classed as cell-based, human.
Data set [5] concerns NF-κB (p50, p52, p65, RelB, c-Rel) in SH-SY5Y cells. The experiment in a line: Nuclear NF-κB DNA-binding ELISA. The data set is classed as cell-based, human.
Data set [6] relates to mitochondrial membrane potential (Δψm) in SH-SY5Y cells. The experiment in a line: JC-10 mitochondrial membrane potential assay. Format: cell-based, human.
The next data set concerns sEH. As to conditions: read-out: IC50 sEH; cited from earlier work.
Another data set deals with p38α/β. As to conditions: read-out: IC50 p38α/β; cited from earlier work.

p38β kinase, sequence (Q15759 whole entry): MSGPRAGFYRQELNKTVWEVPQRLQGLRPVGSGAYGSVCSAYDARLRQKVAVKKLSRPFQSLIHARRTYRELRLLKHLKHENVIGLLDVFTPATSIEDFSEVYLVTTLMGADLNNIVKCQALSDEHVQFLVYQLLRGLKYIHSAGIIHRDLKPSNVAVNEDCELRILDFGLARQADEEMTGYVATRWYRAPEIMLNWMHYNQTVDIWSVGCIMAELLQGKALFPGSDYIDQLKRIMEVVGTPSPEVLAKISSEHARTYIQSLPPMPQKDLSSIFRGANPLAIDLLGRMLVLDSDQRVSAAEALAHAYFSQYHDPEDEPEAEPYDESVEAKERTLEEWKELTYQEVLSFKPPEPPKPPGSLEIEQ
GSK-3β, sequence (P49841 whole entry): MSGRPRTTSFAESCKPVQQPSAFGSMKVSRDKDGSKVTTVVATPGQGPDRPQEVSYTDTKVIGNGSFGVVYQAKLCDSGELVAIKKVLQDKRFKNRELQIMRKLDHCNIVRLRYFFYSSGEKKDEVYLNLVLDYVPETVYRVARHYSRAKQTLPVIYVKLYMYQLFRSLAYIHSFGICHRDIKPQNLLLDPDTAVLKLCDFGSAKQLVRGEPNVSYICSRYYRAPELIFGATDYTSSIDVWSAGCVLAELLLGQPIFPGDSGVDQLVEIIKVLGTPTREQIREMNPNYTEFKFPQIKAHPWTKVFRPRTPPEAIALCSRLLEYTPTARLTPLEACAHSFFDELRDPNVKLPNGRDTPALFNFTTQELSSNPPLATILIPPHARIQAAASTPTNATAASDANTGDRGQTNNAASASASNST

As to `CCC(=O)N1CCC(NC(=O)Nc2ccc(OC(F)(F)F)cc2)CC1` [TPPU], the remaining kinase activity on p38β kinase was 36%; on p38γ kinase, 49%. For the same molecule, the “inhibitory effect on kinase activity” value with p38α and with p38δ was “not significant” each time. Further, the “inhibition of kinase activity” value on GSK-3β, in the data set on AMPKA2 and with CK1α1 was “weakly inhibited” in each case. Further, in the data set on sEH in SH-SY5Y cells, the “cellular sEH activities” value was “significantly decreased cellular sEH activities in a dose-dependent manner”. Moreover, the “tolerable and nontoxic dose” value with SH-SY5Y cells [1] is at most 1000 nM. Also, in data set [2], the “neuroprotection (cell viability)” value is “effective neuroprotection”. Further, the “neuronal morphology / Aβ42 toxicity” value with SH-SY5Y cells [3] is given as “effectively relieved Aβ42 toxicity”. The “Aβ42-induced tau phosphorylation level at pS396” value in [4] (0.01, 0.1 and 1 μM pretreatment 1 h then 10 μM Aβ42 72 h, p < 0.0001) was “significantly mitigated”. For the same molecule, the “alleviation of tau hyperphosphorylation compared with SB202190” value in [4] (TPPU 0.01 μM versus SB202190 0.05 μM) was “stronger alleviative effect”. In addition, in data set [5] (0.05 and 0.1 μM pretreatment 1 h then 5 μM Aβ42 8 h, p < 0.0001), the “nuclear translocation of NF-κB subunits” value is on record as “inhibited nuclear translocation of all five subunits”.
In the case of “epoxyeicosatrienoic acids [EETs, reference compound]”, the “neuroprotection (cell viability)” value in data set [2] is “effective neuroprotection”. Besides, the “loss of Δψm induced by Aβ42” value in [6] (0.1 μM pretreatment, 10 μM Aβ42 72 h) is “attenuated the loss of Δψm”.
For `O=C(NC12CC3CC(CC(C3)C1)C2)N[C@H]1CC[C@H](Oc2ccc(C(=O)O)cc2)CC1` [t-AUCB, trans-4-(4-[3-adamantan-1-yl-ureido]-cyclohexyloxy)-benzoic acid], in the data set with sEH, the IC50 was […].
In the case of `Oc1ccc(-c2nc(-c3ccc(F)cc3)c(-c3ccncc3)[nH]2)cc1` [SB202190, 4-(4-fluorophenyl)-2-(4-hydroxyphenyl)-5-(4-pyridyl)-1H-imidazole], in the data set on p38α/β, the IC50 is […].
Take `C[C@@H]1C[C@H]2[C@@H]3CCC4=CC(=O)C=C[C@]4(C)[C@@]3(F)[C@@H](O)C[C@]2(C)[C@@]1(O)C(=O)CO` [DEX, dexamethasone, reference compound]: the “levels of NF-κB subunits in neuronal nuclei” value in data set [5] (0.1 μM DEX pretreatment 1 h then 5 μM Aβ42 8 h) is reported as “significantly reduced levels of all five NF-κB subunits”.
In the case of `N#CC(C#N)=NNc1ccc(OC(F)(F)F)cc1` [FCCP, carbonyl cyanide-4-(trifluoromethoxy)phenylhydrazone], in [6] (FCCP 50 μM), the “Δψm depolarization (reference ionophore)” value was “depolarized Δψm”.

Values taken from paper PMC7028313 (ACS chemical neuroscience, 2019).
